Test results: ChEMBL document CHEMBL4680079, “Discovery of a Quinoline-4-carboxamide Derivative with a Novel Mechanism of Action, Multistage Antimalarial Activity, and Potent in Vivo Efficacy” (J Med Chem, 2016)
pEC50, pIC50: −log10 of the molar value. Values after ≈ are worked out from the molar mass of the structure shown.

What was measured:
[1] = system: Plasmodium yoelii; assay: Antiplasmodial activity against Plasmodium yoelli liver stage forms; type: functional, organism-based
[2] = system: Plasmodium berghei; assay: Antiplasmodial activity against Plasmodium berghei ANKA infected in NMRI mouse assessed as survival days at 30 mg/kg, po QD for 4 days; type: functional; conditions: time 4 day
[3] = biological target: Voltage-gated inwardly rectifying potassium channel KCNH2 (Homo sapiens, UniProt Q12809); assay: Inhibition of human ERG by IonWorks patch-clamp electrophysiology method
Procedure, shortened: (§1)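 hERG K⁺ channel inhibition measured by IonWorks patch-clamp electrophysiology. Eight-point concentration-response curves made from 3-fold serial dilutions down from the maximum final assay concentration. Each curve generated on 2 occasions.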

[4] = Intrinsic clearance in CD1 mouse liver microsomes at 0.5 uM in presence of NADPH incubated upto 30 mins by UPLC-MS/MS analysis; type: ADME, Microsome; conditions: 0.5 h
Procedure, shortened: (§2)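 Compound at 0.5 μM incubated with female CD1 mouse, male Sprague-Dawley rat or pooled human liver microsomes (0.5 mg/mL, 50 mM potassium phosphate, pH 7.4). Reaction started with excess NADPH. Samples taken at 0-30 min, quenched in acetonitrile, analysed by UPLC-MS/MS. Verapamil used as control, single time course.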

[5] = system: Plasmodium berghei; assay: Antiplasmodial activity against Plasmodium berghei ANKA infected in NMRI mouse assessed as survival days at 3 mg/kg, po QD for 4 days; type: functional; conditions: time 4 day
[6] = Permeability of the compound at 10 uM incubated for 5 hrs by UPLC-MS/MS analysis based PAMPA method; type: ADME; conditions: read-out: permeability
Procedure, shortened: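 PAMPA run on a lipid-oil-lipid tri-layer filter at pH 7.4. Compound at 10 μM in PBS (DMSO ≤5%) in donor wells, PBS in acceptor wells, kept 5 h at room temperature. Both compartments quantified by UPLC-MS/MS. Data accepted only when recovery exceeded 70%.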

[7] = Volume of distribution at steady state in NMRI mouse at 3 mg/kg, iv administered as bolus dose by UPLC-MS/MS analysis; type: ADME, organism-based; conditions: in vivo, read-out: Vdss
Procedure, shortened: (§3)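 Intravenous bolus solution, 3 mg free base/kg (5 mL/kg; 10% DMSO, 90% saline), given to female NMRI mice (n=3). Compound level in blood determined by UPLC-MS/MS. PK parameters derived from the blood concentration-time curve.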

[8] = system: Plasmodium berghei; assay: Antiplasmodial activity against Plasmodium berghei ANKA infected in NMRI mouse assessed as reduction in parasitemia at 30 mg/kg, po QD for 4 days; type: functional; parameters: scale not given: the % may be the effect or the level left; conditions: time 4 day
Procedure, shortened: (§4)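 Female NMRI mice (n=3 per group, randomized, not blinded) infected with GFP-transfected P. berghei ANKA. Oral dosing once daily for 4 days in 10% DMSO/40% PEG400/50% water or HPMC suspension vehicle. Parasitaemia measured by flow cytometry on blood collected 96 h after infection. Mice watched for toxicity over 4 h post-dose each day.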

[9] = Clearance in NMRI mouse blood at 3 mg/kg, iv administered as bolus dose by UPLC-MS/MS analysis; type: ADME, organism-based; procedure, shortened: as §3
[10] = system: Plasmodium falciparum; assay: Antiplasmodial activity against chloroquine-sensitive Plasmodium falciparum 3D7 infected in human red blood cells assessed as growth inhibition by SYBR Green fluorescence assay; type: functional, organism-based, RBC; conditions: 3D7, Erythrocyte
Procedure, shortened: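 P. falciparum 3D7 grown in 5% human red cells in RPMI 1640 (pH 7.3) with 0.5% Albumax II, hypoxanthine and gentamicin at 37°C under 1% O₂/3% CO₂. Growth measured by SYBR green fluorescence (ex 485/em 528 nm), with mefloquine as assay control. EC50 calculated.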

[11] = AUC in NMRI mouse at 10 mg/kg, po administered as gavage by UPLC-MS/MS analysis; type: ADME, organism-based; parameters: dose 10 mg/kg; conditions: in vivo
Procedure, shortened: (§5)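 Female NMRI mice (n=3) dosed by oral gavage as a solution at 10 mg free base/kg (10 mL/kg; vehicle 5 or 10% DMSO, 40% PEG400). Blood levels measured by UPLC-MS/MS. Parameters derived from the blood concentration-time curve.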

[12] = Cmax in NMRI mouse at 10 mg/kg, po administered as gavage by UPLC-MS/MS analysis; type: ADME, organism-based; parameters: route oral, dose 10 mg/kg; conditions: in vivo; procedure, shortened: as §5
[13] = Oral bioavailability in NMRI mouse at 10 mg/kg administered via gavage by UPLC-MS/MS analysis; type: ADME, organism-based; conditions: in vivo; procedure, shortened: as §5
[14] = system: Plasmodium berghei; assay: Antiplasmodial activity against Plasmodium berghei ookinete form assessed as growth inhibition incubated for 22 hrs by GFP-based fluorescence microscopic analysis; type: functional, organism-based
[15] = system: Plasmodium berghei; assay: Antiplasmodial activity against GFP-transfected Plasmodium berghei ANKA infected in NMRI mouse assessed as reduction in parasitemia by measuring effective dose administered once daily oral dose for 4 days; type: functional; conditions: 96 h, time 4 day; procedure, shortened: as §4
[16] = system: MRC5; assay: Antiproliferative activity against human MRC5 cells assessed as reduction in cell viability after 68 hrs by resazurin dye based fluorescence assay; conditions: MRC5, 68 h
Procedure, shortened: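 MRC-5 fibroblasts plated overnight as monolayers, exposed to compound pre-diluted in MEM for 68 h. Resazurin then added (final 50 μM) for 3 h, fluorescence read at ex 528/em 590 nm. Signal converted to % inhibition against high- and no-inhibition controls. Plates accepted at Z' > 0.5.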

[17] = system: Plasmodium berghei; assay: Antiplasmodial activity against Plasmodium berghei ANKA infected in NMRI mouse assessed as reduction in parasitemia at 10 mg/kg, po QD for 4 days; type: functional; parameters: scale not given: the % may be the effect or the level left; conditions: time 4 day; procedure, shortened: as §4
[18] = system: Plasmodium berghei; assay: Antiplasmodial activity against Plasmodium berghei infected in NMRI mouse assessed as reduction in parasitemia at 3 mg/kg, po QD for 4 days; type: functional; parameters: scale not given: the % may be the effect or the level left; conditions: time 4 day; procedure, shortened: as §4
[19] = Tmax in NMRI mouse at 10 mg/kg, po administered as gavage by UPLC-MS/MS analysis; type: ADME, organism-based; conditions: in vivo; procedure, shortened: as §5
[20] = system: Plasmodium berghei; assay: Antiplasmodial activity against Plasmodium berghei ANKA infected in NMRI mouse assessed as reduction in parasitemia at 1 mg/kg, po QD for 4 days; type: functional; parameters: scale not given: the % may be the effect or the level left; conditions: time 4 day; procedure, shortened: as §4
[21] = Half-life in NMRI mouse at 3 mg/kg, iv administered as bolus dose by UPLC-MS/MS analysis; type: ADME, organism-based; conditions: in vivo; procedure, shortened: as §3
[22] = system: Plasmodium berghei; assay: Antiplasmodial activity against Plasmodium berghei ANKA infected in NMRI mouse assessed as survival days at 10 mg/kg, po QD for 4 days; type: functional; conditions: time 4 day
[23] = Intrinsic clearance in human liver microsomes at 0.5 uM in presence of NADPH incubated upto 30 mins by UPLC-MS/MS analysis; type: ADME, Microsome; conditions: 0.5 h; procedure, shortened: as §2
[24] = system: Plasmodium berghei; assay: Antiplasmodial activity against Plasmodium berghei ANKA infected in NMRI mouse assessed as survival days at 1 mg/kg, po QD for 4 days; type: functional; conditions: time 4 day
[25] = system: Plasmodium falciparum; assay: Antiplasmodial activity against late stage (IV/V) Plasmodium falciparum NF54 gametocytes transfected with GFP-LUC assessed as growth inhibition incubated for 72 hrs by mitotracker Red-CMXROS dye based fluorescence microscopic analysis; type: functional, organism-based; conditions: NF54, 72 h
Procedure, shortened: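 NF54 pfs16-LUC-GFP stage IV–V gametocytes (10% parasitaemia, 0.1% haematocrit) exposed to compound in 0.4% DMSO, three concentrations per log, for 72 h at 37°C under 5% CO2/5% O2/90% N2. MitoTracker Red CM-H2Xros then added for 16 h and viable gametocytes counted by imaging.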

[26] = Kinetic aqueous solubility of the compound by laser nephelometry; type: physicochemical; conditions: read-out: Kinetic_solubility
Procedure, shortened: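 Kinetic solubility measured by laser nephelometry. DMSO serial dilutions diluted into water to give final 100–5 μg/mL at 1.0% DMSO. Read immediately, in triplicate aliquots.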

[27] = Protein binding in CD1 mouse plasma measured after 5 hr by UPLC-MS/MS analysis based equilibrium dialysis method; type: ADME, cell-free; conditions: mouse, 5 h
Procedure, shortened: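 Equilibrium dialysis of female CD1 mouse plasma spiked at 10 μg/mL (12-14 kDa membrane) against isotonic buffer for 5 h at ~37°C with shaking. Unbound fraction taken as the buffer/plasma peak-area ratio by UPLC-MS/MS. n=6 replicates, run in triplicate.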

[28] = Intrinsic clearance in Sprague-Dawley rat liver microsomes at 0.5 uM in presence of NADPH incubated upto 30 mins by UPLC-MS/MS analysis; type: ADME, Microsome; conditions: 0.5 h; procedure, shortened: as §2
[29] = biological target: hERG (KCNH2) (Homo sapiens, UniProt Q12809); assay: Inhibition of human ERG at 11 uM by IonWorks patch-clamp electrophysiology method relative to control; procedure, shortened: as §1
[30] = Toxicity in NMRI mouse assessed as maximum tolerated dose administered twice a day for 4 days; conditions: in vivo, time 4 day

Voltage-gated inwardly rectifying potassium channel KCNH2, sequence (Q12809 whole entry): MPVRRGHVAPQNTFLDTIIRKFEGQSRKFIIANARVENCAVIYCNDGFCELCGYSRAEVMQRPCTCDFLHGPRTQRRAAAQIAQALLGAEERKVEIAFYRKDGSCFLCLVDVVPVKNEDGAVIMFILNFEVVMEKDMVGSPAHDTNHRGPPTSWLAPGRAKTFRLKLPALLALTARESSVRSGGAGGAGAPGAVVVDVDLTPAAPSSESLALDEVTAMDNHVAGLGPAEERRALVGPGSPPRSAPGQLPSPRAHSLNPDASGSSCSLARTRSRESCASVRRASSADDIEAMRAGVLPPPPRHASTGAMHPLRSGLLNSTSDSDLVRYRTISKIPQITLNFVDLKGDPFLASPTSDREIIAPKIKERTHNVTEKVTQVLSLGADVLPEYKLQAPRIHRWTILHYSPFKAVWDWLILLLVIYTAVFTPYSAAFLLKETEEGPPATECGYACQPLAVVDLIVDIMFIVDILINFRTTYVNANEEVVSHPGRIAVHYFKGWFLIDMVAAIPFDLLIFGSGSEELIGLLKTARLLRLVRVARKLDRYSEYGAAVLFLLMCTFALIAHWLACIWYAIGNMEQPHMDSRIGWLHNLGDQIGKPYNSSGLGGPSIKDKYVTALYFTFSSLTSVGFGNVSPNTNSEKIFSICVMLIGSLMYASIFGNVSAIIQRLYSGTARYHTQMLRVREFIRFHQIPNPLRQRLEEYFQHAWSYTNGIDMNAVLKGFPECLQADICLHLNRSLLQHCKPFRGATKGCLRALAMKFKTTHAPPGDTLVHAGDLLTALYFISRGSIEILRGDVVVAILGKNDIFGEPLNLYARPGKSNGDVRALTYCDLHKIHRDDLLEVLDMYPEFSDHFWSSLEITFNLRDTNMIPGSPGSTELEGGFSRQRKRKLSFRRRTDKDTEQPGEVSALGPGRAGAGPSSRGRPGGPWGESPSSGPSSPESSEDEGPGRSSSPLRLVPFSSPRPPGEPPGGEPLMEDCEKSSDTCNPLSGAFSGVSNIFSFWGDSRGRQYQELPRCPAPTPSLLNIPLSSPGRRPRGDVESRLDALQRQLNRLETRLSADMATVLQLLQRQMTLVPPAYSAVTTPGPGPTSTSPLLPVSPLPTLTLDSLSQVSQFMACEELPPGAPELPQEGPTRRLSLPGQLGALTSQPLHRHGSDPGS
hERG (KCNH2), sequence (Q12809 whole entry): as above

SMILES | Survival [2] [days] | pIC50 [3] | CLH [4] [mL/min/g] | Papp at 5 h, 10 µM [6] [×10⁻⁶ cm/s] | Vd [7] [L/kg] | Activity [8] [%] | clearance [9] [mL/min/kg] | pEC50 [10] | AUC [11] [ng·h/mL] | Cmax [12] [ng/mL] | bioavailability [13] [%] | pEC50 [16] | Tmax [19] [h] | half-life [21] [h] | CLH [23] [mL/min/g] | solubility kinetic [26] [µM] | further results
O=C(NCCN1CCCC1)c1cc(NCCCCN2CCOCC2)nc2ccc(Cl)cc12 | 22 | < 4.96 | 2 | 0.2 | 3.5 | 99.8 | 4 | 8.40 | 2940 | 579 | 16 | 4.89 | 2 | 12.5 | < 1 | 217 (≈ 99.8 µg/mL) | pEC50 [1]: 7.74; Survival [5]: 9 days; pEC50 [14]: 8.30; ED90 [15]: 2.6 mg/kg; Activity [17]: 99.7%; Activity [18]: 96%; Activity [20]: 48%; Survival [22]: 15 days; Survival [24]: 6 days; pEC50 [25]: 6.98
O=C(NCCN1CCCC1)c1cc(NCCCN2CCOCC2)nc2ccc(F)cc12 | 7 | < 4.96 | 0.8 | 0.23 | 3 | 93 | 14 | 7.15 | 1550 | 315 | 15 | 4.39 | 2 | 3.2 | < 0.5 | 230 (≈ 98.8 µg/mL) | PPB [27]: 59%; CLH [28]: < 0.5 mL/min/g; inhibition at 11 µM [29]: 16%; MTD at 96 h [30]: 300 mg/kg
